The full list was thinned out, with hits kept by preference.
WNV NS2B-NS3 inh: inhibitors of WNV NS2B-NS3 protease, primary screen, biochemical, fluorogenic substrate; z-score (concentration not given with the values); Genome polyprotein (West Nile virus), P06935; AID 577, 2007; hit rate 0.18% among 65,000; fluorogenic substrate Ex360/Em465; active compounds read low; in the data active = z-score below about -3
D1 allo mod: D1 CRE-luciferase signal change, two-sided – cell-based, HEK293 D1, dopamine EC30, D1 allosteric modulator project, primary screen; D(1A) dopamine receptor (Homo sapiens), P21728; dopamine EC30 potentiation; actives deviate in either direction; B-score at 10 µM; hit rate 5.9% among 58,000;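 active = luminescence count or its row- and column-corrected plate score outside the 99.7% band of the plate's sample wells, on either side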
Target sequence (P21728 whole entry, looked up): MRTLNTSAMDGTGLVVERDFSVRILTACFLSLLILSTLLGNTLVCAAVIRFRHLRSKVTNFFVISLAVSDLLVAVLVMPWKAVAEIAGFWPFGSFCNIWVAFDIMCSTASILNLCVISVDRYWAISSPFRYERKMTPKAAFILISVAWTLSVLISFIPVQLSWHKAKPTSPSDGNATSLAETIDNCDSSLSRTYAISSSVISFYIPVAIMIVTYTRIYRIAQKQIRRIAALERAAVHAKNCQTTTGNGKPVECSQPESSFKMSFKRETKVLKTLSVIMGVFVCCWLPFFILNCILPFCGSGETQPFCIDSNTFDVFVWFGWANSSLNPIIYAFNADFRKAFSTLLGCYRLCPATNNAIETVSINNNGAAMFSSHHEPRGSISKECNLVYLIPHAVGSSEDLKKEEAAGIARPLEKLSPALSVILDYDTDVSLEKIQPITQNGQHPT
AP complement: alternative complement pathway inhibitors, primary screen, biochemical, ELISA, human serum, orthogonally pooled compounds. AID 1235, 2008. hit rate 0.08% among 62,000. inhibition, % at 5 µM. LPS-coated ELISA, C3 deposition; tested in compound mixtures;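 active = inhibition above 30% in each of the two pooled mixtures holding the compound, so the lower value exceeds 30%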;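 note: 0% = serum in Mg-EGTA without compound and 100% = EDTA serum blank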
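Test system: human serum alternative complement pathway, C3 deposition on LPS-coated wells; also added: Plate-bound LPS; doses: 5 µM per compound in ten-compound mixtures; schedule: 1 h at 37 °C; detection: Anti-C3 ELISA, OD 450 nm; evaluation: percent inhibition of C3 deposition onto LPS; repeats: two pool placements per compound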
DAT uptake mod: changed hDAT dopamine uptake under cocaine IC80, either direction, primary screen, cocaine antagonist project, cell-based, LLC-PK1 hDAT, [14C]-dopamine uptake, MLSMR | Sodium-dependent dopamine transporter (Homo sapiens), Q01959 | LLC-PK1 hDAT cells, [14C]-dopamine uptake with cocaine IC80; actives deviate in either direction | B-score at 10 µM | hit rate 1.3% among 110,000;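 active = Z score or B-score, a plate-position-corrected score, falls beyond the plate's 99.7% confidence bounds, in either direction; inactive = both scores lie inside the 99.7% bounds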;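 note: scored against the spread of the other compound wells on the same plate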
D1 PAM confirm: D1 receptor positive allosteric modulators, retest, confirmation, cell-based, HEK293 D1, CRE-luciferase, duplicate; dopamine EC30 potentiation; active compounds read high; AID 642, 2007; shares compounds with D1 allo mod; luminescence at 10 µM; hit rate 88% among 2,200;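 active = luminescence in either of two replicates above the same-plate mean plus 3 SD of the low-dose dopamine control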
D1 ag no DA: D1 receptor agonism without dopamine, confirmation, mechanism study for D1 allosteric modulator project, cell-based, HEK293 D1, CRE-luciferase, secondary assay 1. shares compounds with D1 allo mod. luminescence, no dopamine; active compounds read high. luminescence at 10 µM. hit rate 0.8% among 1,900. AID 646, 2007; in the data active = luminescence above about 3900
Isoprot counter: alters isoproterenol CRE-luciferase response in HEK293 cells; hit rate 63% among 2,200; luminescence at 10 µM; AID 647; shares compounds with D1 allo mod; HEK293 D1 CRE-luciferase, isoproterenol EC30 counter-screen; active compounds read high;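 active = luminescence in either replicate above plate mean of wells with a partly effective reference agonist dose plus 3 SD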;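 note: isoproterenol raises cAMP through native beta-adrenoceptor Gs so signal bypasses D1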
* marks the source's active call; other numbers are inactive results; nt = no result given.

SMILES | WNV NS2B-NS3 inh | D1 allo mod | AP complement | DAT uptake mod | D1 PAM confirm | D1 ag no DA | Isoprot counter
COc1ccc(C)cc1-n1nnnc1SCc1nc2ccccc2s1 | 0.6 | -0.319 | 8.9 | nt | nt | nt | nt
O=C(O)CCC(=O)NC1CCCCC1NC(=O)CCC(=O)O (stereo unspecified) | -1.08 | -0.0822 | 20.7 | nt | nt | nt | nt
Cc1cc(C)nc(NC(=O)CN2C(=O)c3ccccc3C2=O)n1 | -0.41 | 0.232 | 5.4 | -1.12 | nt | nt | nt
Cc1ccc(-c2csc(NC(=O)c3cccc(S(=O)(=O)N4CCN(C)CC4)c3)n2)cc1 | -0.52 | -2.16 | nt | 0.66 | nt | nt | nt
O=C(NCCCn1ccnc1)c1cc(S(=O)(=O)N2CCOCC2)c(Cl)cc1Cl | 0.71 | nt | 20.1 | 0.343 | nt | nt | nt
COc1ccc(N2CCN(S(=O)(=O)c3cccs3)CC2)cc1 | -0.46 | 5.02* | 4.9 | -0.0651 | 9608* | 1628 | 2904
COc1ccc(OC)c(NC(=O)CNC(=O)c2cccs2)c1 | nt | nt | nt | 0.601 | nt | nt | nt
O=C(CSc1nnc(C2CC2)n1Cc1ccccc1)c1ccc(S(=O)(=O)N2CCOCC2)cc1 | 0.59 | 0.213 | 10.7 | -0.173 | nt | nt | nt
CCC(=O)c1cn([C@@H](CCC(OC)OC)CC(=O)OC(C)(C)C)cc1CC | nt | nt | nt | -0.00292 | nt | nt | nt
O=C(NCc1ccco1)c1cnn2c(C(F)F)cc(-c3ccccc3)nc12 | 0.48 | 5.22* | 11.8 | -0.403 | 7604* | 1664 | 3160*
CCn1c(CSc2nnc(C)n2-c2ccccc2)nc2cc(S(=O)(=O)N(C)C)ccc21 | -0.51 | 1.8* | 0.1 | -0.651 | 5780 | 1620 | 2596
O=C(c1ccccc1)c1nc[nH]c1C(=O)Nc1ccccn1 | -1.18 | 4.58* | -8.7 | -0.105 | 9124* | 2104 | 2788
Cc1ccccc1NC(=O)CCN1CCN(Cc2ccccc2)CC1 | -0.12 | -1.37 | -1.9 | -1.03 | nt | nt | nt
CSC1=NCCN1C(=O)c1ccc(Br)o1 | -0.2 | 5.72* | -2.8 | -0.751 | 11560* | 1672 | 3384
N#CCSc1nc2c(sc(=S)n2Cc2ccco2)c(=O)n1-c1ccc(F)cc1 | 0.64 | 2.97* | 11.6 | 0.597 | 10848* | 1572 | 2624
Cc1cc(C)nc(SCc2nnc(SCC(=O)Nc3cc(C(F)(F)F)ccc3Cl)o2)n1 | 0.47 | 0.151 | 6.4 | 0.263 | nt | nt | nt
COc1nc(N(c2ccccc2)c2ccccc2)nc(-n2ccnc2)n1 | 0.68 | 4.26* | 5.9 | 0.132 | 12628* | 1456 | 4028*
c1ccc(C2CC(c3ccccc3)n3ncnc3N2)cc1 (stereo unspecified) | -0.44 | 4.38* | 4.1 | 1.73 | 6308* | 1700 | 3180
CCOC(=O)c1[nH]c2ccc(F)cc2c1NC(=O)CN1CCc2cc(OC)c(OC)cc2C1 | -0.47 | 1.72* | 34.8* | nt | 9280* | 1680 | 4108*
O=c1cc(-c2ccccc2)nc2n1Cc1ccccc1-2 | -0.53 | 12.5* | 18.4 | -0.359 | 11948* | nt | 3204*
Cc1ccccc1-n1cnc2cc(NCc3cccs3)ccc21 | nt | nt | nt | -1.17 | nt | nt | nt
CCNc1nc(NC(C)(C)C)nc(N(C#N)CC)n1 | -0.93 | 29.9* | 15.7 | 0.686 | 23548* | 1472 | 6364*
CC(C)C1C(C#N)=C(N)Oc2n[nH]c(-c3cccs3)c21 (stereo unspecified) | 0.25 | 3.63* | -10.2 | -0.114 | 8472* | 1560 | 2672
CCCCc1nnc(NC(=O)CSc2nc(=O)cc(N)n2-c2cccc(C)c2)s1 | nt | nt | nt | 1.01 | nt | nt | nt
Cc1cc(NC(=O)C2CCC2)n(-c2ccccn2)n1 | -1.98 | 7.62* | nt | 1.63 | 20484* | 1604 | 4680*
CC1CCN=C(N)S1 (stereo unspecified) | nt | nt | nt | 0.103 | nt | nt | nt
Clc1ccc(C2=Nn3c(nnc3-c3cc(-c4ccccc4)n[nH]3)SC2)cc1 | nt | nt | nt | 2.51 | nt | nt | nt
CSC1=NCCN1C(=O)Cc1cccs1 | -1.19 | 9.8* | 10.1 | -0.904 | 7652* | 1576 | 2968
CCOc1cc(C(=O)Nc2ccc3c(c2)OCO3)ccc1OC(F)F | -0.83 | 7.62* | 7.3 | 0.985 | 13356* | 1552 | 3896*

From PubChem BioAssay
